{"source": "ChEMBL document CHEMBL5230168", "about": "“Design, synthesis, and biological evaluation of new arjunolic acid derivatives as anticancer agents” (RSC Med Chem, 2023)", "key": {"[1]": {"system": "PANC-1", "assay": "Synergistic cytotoxicity against human PANC-1 cells assessed as combination index at 0.24 uM incubated for 72 hrs in the presence of 12 uM gemcitabine by MTT assay", "format": "functional"}, "[2]": {"system": "A-375", "assay": "Cytotoxicity against human A-375 cells assessed as inhibition of cell growth incubated for 72 hrs by MTT assay", "format": "functional, cell-based", "details": "A-375, 72 h", "outline": "(§1)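 Cells seeded per well (HT-29 4500, PANC-1 4000, SK-MEL-28 3200, A375 1200, A549 2500, H2170 and BJ 10 000) and left 24 h. They were then exposed to increasing concentrations for 72 h and incubated 1 h with MTT 0.5 mg mL−1. Formazan was dissolved in DMSO and absorbance read at 550 nm. IC50 from three independent experiments. Final DMSO ≤0.5%.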"}, "[3]": {"system": "A549", "assay": "Cytotoxicity against human A549 cells assessed as inhibition of cell growth incubated for 72 hrs by MTT assay", "format": "functional, cell-based", "details": "A549, 72 h", "outline": "as §1"}, "[4]": {"assay": "Selectivity index, ratio of IC50 for cytotoxicity against human BJ cells to IC50 for cytotoxicity against human PANC-1", "format": "toxicity, cell-based", "details": "BJ cells and PANC-1 cells, read-out: Ratio IC50", "outline": "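Selectivity index: BJ fibroblast IC50 over PANC-1 IC50, both from the 72 h MTT assay with 24 h pre-seeding (10 000 and 4000 cells/well). IC50 from three independent experiments.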"}, "[5]": {"system": "PANC-1", "assay": "Induction of cell cycle arrest in human PANC-1 cells assessed as accumulation of cells at G0/G1 phase incubated for 24 hrs by PI staining based flow cytometric analysis", "format": "functional", "details": "dose 0.47-2.82 µM"}, "[6]": {"system": "PANC-1", "assay": "Induction of cell cycle arrest in human PANC-1 cells assessed as accumulation of cells at G0/G1 phase at 1.88 uM incubated for 24 hrs by PI staining based flow cytometric analysis (Rvb= 51.8 %)", "format": "functional"}, "[7]": {"system": "PANC-1", "assay": "Induction of apoptosis in human PANC-1 cells assessed as late apoptotic cells at […] incubated for 24 hrs by Annexin V-FITC/PI staining based flow cytometric analysis (reference value: 1.1%)", "format": "functional", "outline": "(§2)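 PANC-1 seeded at 2 × 10^5 cells/well, grown 24 h, then treated 24 h. PI added just before flow cytometry. Quadrant percentages given as mean ± SD of three experiments. Untreated control.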"}, "[8]": {"system": "PANC-1", "assay": "Induction of apoptosis in human PANC-1 cells assessed as early apoptotic cells at 0.94 uM incubated for 24 hrs by Annexin V-FITC/PI staining based flow cytometric analysis (reference value: 5.2%)", "format": "functional", "outline": "as §2"}, "[9]": {"system": "PANC-1", "assay": "Induction of apoptosis in human PANC-1 cells assessed as viable cells at 1.88 uM incubated for 24 hrs by Annexin V-FITC/PI staining based flow cytometric analysis (reference value: 89.8%)", "format": "functional", "details": "read-out: Activity", "outline": "as §2"}, "[10]": {"system": "PANC-1", "assay": "Induction of apoptosis in human PANC-1 cells assessed as necrotic cells at 1.88 uM incubated for 24 hrs by Annexin V-FITC/PI staining based flow cytometric analysis (reference value: 3.9%)", "format": "functional", "outline": "as §2"}, "[11]": {"system": "PANC-1", "assay": "Induction of apoptosis in human PANC-1 cells assessed as viable cells at 2.82 uM incubated for 24 hrs by Annexin V-FITC/PI staining based flow cytometric analysis (reference value: 89.8%)", "format": "functional", "details": "read-out: Activity", "outline": "as §2"}, "[12]": {"system": "PANC-1", "assay": "Induction of apoptosis in human PANC-1 cells assessed as late apoptotic cells at 2.82 uM incubated for 24 hrs by Annexin V-FITC/PI staining based flow cytometric analysis (reference value: 1.1%)", "format": "functional", "outline": "as §2"}, "[13]": {"system": "PANC-1", "assay": "Induction of apoptosis in human PANC-1 cells assessed as necrotic cells at 2.82 uM incubated for 24 hrs by Annexin V-FITC/PI staining based flow cytometric analysis (reference value: 3.9%)", "format": "functional", "outline": "as §2"}, "[14]": {"system": "PANC-1", "assay": "Induction of apoptosis in human PANC-1 cells assessed as appearance of apoptotic bodies at 0.47 to 2.82 uM incubated for 24 hrs by Hoechst 33342 staining based fluorescence microscopic analysis", "format": "functional, cell-based", "details": "dose 0.47-2.82 µM", "outline": "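PANC-1 at 6500 cells/well, pre-incubated 24 h, then treated for 24 h. Washed with PBS and stained with Hoechst 33342 (1 μg mL−1 in PBS) 10 min at 37 °C in the dark. Nuclear morphology imaged by high-content fluorescence microscopy with a DAPI filter. Untreated cells as control.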"}, "[15]": {"system": "PANC-1", "assay": "Synergistic cytotoxicity against human PANC-1 cells assessed as combination index at 0.47 uM incubated for 72 hrs in the presence of 23.5 uM gemcitabine by MTT assay", "format": "functional"}, "[16]": {"assay": "Toxicity in Balb/c mouse assessed as occasional writhing at 0.01 to 10 mg/kg, ip measured upto 24 hrs by Irwin test", "format": "organism-based", "details": "in vivo, dose 0.01-10 mg/kg", "outline": "(§3)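 Irwin primary observation in female Balb/c mice aged 7–8 weeks, 3 per group. Single i.p. doses of 0.01, 0.1, 1, 5, 10, 50 and 100 mg kg−1 in 0.2% HPMC in saline; vehicle controls observed in parallel, non-blind. Standardized grid including rectal temperature and pupil diameter scored at 15, 30, 60, 120 and 180 min and 24 h, with continuous watch over 0–15 min.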"}, "[17]": {"assay": "Toxicity in Balb/c mouse assessed as decrease in activity at 50 to 100 mg/kg, ip measured upto 24 hrs by Irwin test", "format": "organism-based", "details": "in vivo, dose 50-100 mg/kg", "outline": "as §3"}, "[18]": {"assay": "Toxicity in Balb/c mouse assessed as decrease of abdominal muscle tone at 50 to 100 mg/kg, ip measured upto 24 hrs by Irwin test", "format": "organism-based", "details": "in vivo, dose 50-100 mg/kg", "outline": "as §3"}, "[19]": {"assay": "Toxicity in Balb/c mouse assessed as decreased reactivity to touch at 50 to 100 mg/kg, ip measured upto 24 hrs by Irwin test", "format": "organism-based", "details": "in vivo, dose 50-100 mg/kg", "outline": "as §3"}}, "note": "The source made the active and inactive calls. The rule behind the calls is not given here."}
{"smiles": "CCOC(=O)[C@]12CCC(C)(C)C[C@H]1C1=CC[C@@H]3[C@@]4(C)C(C=O)=C[C@@](C)(CO)[C@@H]4CC[C@@]3(C)[C@]1(C)CC2", "values": [{"measurement": "CI", "setting": "[1]", "value": 0.75}, {"measurement": "IC50", "setting": "[2]", "value": 0.58, "unit": "µM"}, {"measurement": "IC50", "setting": "[3]", "value": 0.83, "unit": "µM"}, {"measurement": "selectivity ratio", "setting": "[4]", "value": 6.5}, {"measurement": "Activity", "setting": "[5]", "value": "Dose-Dependent Effect"}, {"measurement": "Activity", "setting": "[6]", "value": 70.2, "unit": "%"}, {"measurement": "Activity", "setting": "[7]", "value": 1.1, "unit": "%"}, {"measurement": "Activity", "setting": "[8]", "value": 5.7, "unit": "%"}, {"measurement": "viability at 1.88 µM", "setting": "[9]", "value": 87.3, "unit": "%"}, {"measurement": "Activity", "setting": "[10]", "value": 3.1, "unit": "%"}, {"measurement": "viability at 2.82 µM", "setting": "[11]", "value": 84.7, "unit": "%"}, {"measurement": "Activity", "setting": "[12]", "value": 3.5, "unit": "%"}, {"measurement": "Activity", "setting": "[13]", "value": 2, "unit": "%"}, {"measurement": "Activity", "setting": "[14]", "value": "inactive"}, {"measurement": "CI", "setting": "[15]", "value": 0.98}, {"measurement": "Activity", "setting": "[16]", "value": "Non-Toxic"}, {"measurement": "Activity", "setting": "[17]", "value": "Toxic"}, {"measurement": "Activity", "setting": "[18]", "value": "Toxic"}, {"measurement": "Activity", "setting": "[19]", "value": "Toxic"}]}
